Source: ChEMBL document CHEMBL1124617, “Approaches to isozyme-specific inhibitors. 16. A novel methyl-C5' covalent adduct of L-ethionine and beta,gamma-imido-ATP as a potent multisubstrate inhibitor of rat methionine adenosyltransferases” (J Med Chem, 1989)

Tests used:
Assay type in all cases: protein assay
[1] = biological target: T1, S-adenosylmethionine synthetase (MAT 1 and MAT 2) (Rattus norvegicus, UniProt P13444+P18298); assay: Compound was tested for inhibition constant with kidney form of M-T variants of Rat methionine adenosyltransferase when Methionine was the variable substrate
[2] = biological target: T1, S-adenosylmethionine synthetase (MAT 1 and MAT 2); assay: Compound was tested for inhibition constant with kidney form of M-T variants of Rat methionine adenosyltransferase when ATP was the variable substrate
[3] = biological target: T1, S-adenosylmethionine synthetase (MAT 1 and MAT 2); assay: Compound was tested for inhibition constant with kidney form of M-2 variants of Rat methionine adenosyltransferase when Methionine was the variable substrate
In short: (§1)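 Rat M-2 (normal tissue) isozyme. With methionine as the variable substrate, MgATP was fixed at 2 mM. With MgATP as the variable substrate, methionine was fixed at 60 µM. The MgATP KM was 0.14 mM. Ki values come from kinetic analysis of inhibition against each substrate.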

[4] = biological target: T1, S-adenosylmethionine synthetase (MAT 1 and MAT 2); assay: Compound was tested for inhibition constant with kidney form of M-2 variants of Rat methionine adenosyltransferase when ATP was the variable substrate; in short: as §1

Compound | Ki [1] [µM] | Ki [2] [µM] | Ki [3] [µM] | Ki [4] [µM]
Nc1ncnc2c1ncn2[C@@H]1O[C@H]([C@@H](CCSCCC(N)C(=O)O)OP(=O)(O)OP(=O)(O)NP(=O)(O)O)[C@@H](O)[C@H]1O (some centres not stated) | 1.1 | 0.16 | 2.1 | 0.11
Nc1ncnc2c1ncn2[C@@H]1O[C@H]([C@H](CCSCCC(N)C(=O)O)OP(=O)(O)OP(=O)(O)NP(=O)(O)O)[C@@H](O)[C@H]1O (some centres not stated) | 2.7 | 0.41 | 5.4 | 0.27
Nc1ncnc2c1ncn2[C@@H]1O[C@H]([C@H](CSCCC(N)C(=O)O)OP(=O)(O)OP(=O)(O)NP(=O)(O)O)[C@@H](O)[C@H]1O (some centres not stated) | 0.67 | 0.21 | 0.65 | 0.13
